This passage reports MIC results from ChEMBL document CHEMBL1125755, “Synthesis and structure-activity relationships of benzo[b]thienylallylamine antimycotics” (1991).

Molecules are shown by their SMILES. Values after ≈ are worked out from the molar mass of the structure shown.

Assay [1] concerns Aspergillus fumigatus. Briefly: In vitro minimum inhibitory concentration which is the lowest concentration at which no signs of fungal growth were detected against Aspergillus fumigatus.
The subject of assay [2] is Trichophyton benhamiae. Briefly: Evaluated in vitro for the minimum inhibitory concentration against Trichophyton mentagrophytes. The assay is classed as functional, Arthroderma benhamiae. The method, boiled down: (§1)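 Dermatophytes were tested in glass tubes of Sabouraud's dextrose broth (pH 6.5) against DMSO-dissolved compounds serially diluted in the medium. Inoculum was taken by spatula from 21-day Kimming agar cultures grown at 30 °C. Incubation was 7 days at 30 °C. MIC was the lowest concentration showing no macroscopic fungal growth.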

In assay [3] the test system is Microsporum canis. Briefly: Evaluated in vitro for the minimum inhibitory concentration against Microsporum canis. The assay is classed as functional. The method, boiled down:
as §1

For assay [4], the system named is Sporothrix schenckii. Briefly: Evaluated in vitro for the minimum inhibitory concentration against Sporothrix schenckii.
The test system of assay [5] is Candida parapsilosis. Briefly: Evaluated in vitro for the minimum inhibitory concentration against Candida parapsilosis 39. The assay is classed as functional. The note with it: Lodderomyces parapsilosis. The method, boiled down: (§2)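 Yeast tube dilution in malt extract broth (pH 4.8), with compounds in DMSO serially diluted in the medium. Inoculum was blastospores from about 30-h shaken cultures in yeast nitrogen base at 37 °C. Growth was read after 48 h at 30 °C. MIC was the lowest concentration without macroscopically visible growth.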

Assay [6] relates to Candida albicans. Briefly: Evaluated in vitro for the minimum inhibitory concentration against Candida albicans 124. The assay is classed as functional. The gist of the method: as §2
The subject of assay [7] is Aspergillus fumigatus. Briefly: In vitro minimum inhibitory concentration at which no signs of fungal growth were detected against laboratory adapted strains of Aspergillus fumigatus. The class given is functional. The method, boiled down: (§3)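 Inoculum of filamentous fungi harvested from 21-day-old Kimming agar cultures grown at 30 °C. Broth dilution in glass tubes with Sabouraud's dextrose broth (pH 6.5); compounds dissolved in DMSO and serially diluted in medium. Incubation at 30 °C, read after 72 h. MIC taken as the lowest concentration with no macroscopically visible growth.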

Assay [8] has as its system Aspergillus fumigatus. Briefly: Evaluated in vitro for the minimum inhibitory concentration against Aspergillus fumigatus.
In assay [9] the test system is Arthrodermataceae. Briefly: In vitro minimum inhibitory concentration at which no signs of fungal growth were detected against clinical isolated strains of dermatophytes. The assay is classed as functional. The method, boiled down: as §1
For assay [10], the system named is Scopulariopsis brevicaulis. Briefly: In vitro minimum inhibitory concentration at which no signs of fungal growth were detected against laboratory adapted strains of Scopulariopsis brevicaulis. The class given is functional. The gist of the method: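 Inoculum of this mould harvested from 21-day-old Kimming agar cultures grown at 30 °C. Compounds dissolved in DMSO and serially diluted in broth in glass tubes. Incubated at 30 °C and read after 72 h. MIC is the lowest concentration with no macroscopically detectable growth.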

Assay [11] has as its system Candida parapsilosis. Briefly: In vitro minimum inhibitory concentration at which no signs of fungal growth were detected against laboratory adapted strains of Candida parapsilosis. The class given is functional. As to conditions: Lodderomyces parapsilosis. The gist of the method:
(§4)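 Yeast blastospores taken from shaken cultures about 30 h old, grown at 37 °C in yeast nitrogen base. Tube dilution used malt extract broth (pH 4.8); compounds were dissolved in DMSO and serially diluted in medium. Incubated at 30 °C and read after 48 h. MIC is the lowest concentration with no macroscopic growth.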

For assay [12], the system named is Arthrodermataceae. Briefly: In vitro minimum inhibitory concentration at which no signs of fungal growth were detected against laboratory adapted strains of dermatophytes. The class given is functional. The gist of the method: (§5)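 Sabouraud's dextrose broth (pH 6.5) in glass tubes; compounds dissolved in DMSO and serially diluted with medium. Incubated at 30 °C and read after 7 days. MIC is the lowest concentration with no macroscopically visible fungal growth.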

In assay [13] the test system is Sporothrix schenckii. Briefly: In vitro minimum inhibitory concentration at which no signs of fungal growth were detected against laboratory adapted strains of Sporotrix schenck ii. The assay is classed as functional. The method, boiled down: as §5
Assay [14] relates to Nakaseomyces glabratus. Briefly: In vitro minimum inhibitory concentration at which no signs of fungal growth were detected against laboratory adapted strains of Torulopsis glabrata. The assay is classed as functional. The method, boiled down: as §4
In assay [15] the test system is Candida albicans. Briefly: In vitro minimum inhibitory concentration at which no signs of fungal growth were detected against laboratory adapted strains of Candida albicans. The assay is classed as functional. The method, boiled down:
as §4

The test system of assay [16] is Candida albicans. Briefly: In vitro minimum inhibitory concentration at which no signs of fungal growth were detected against clinical isolated strains of Candida albicans. The class given is functional. The gist of the method: as §2
Assay [17] concerns Aspergillus niger. Briefly: In vitro minimum inhibitory concentration at which no signs of fungal growth were detected against laboratory adapted strains of Aspergillus niger. The class given is functional. The method, boiled down: as §3
The subject of assay [18] is Nakaseomyces glabratus. Briefly: In vitro minimum inhibitory concentration at which no signs of fungal growth were detected against laboratory adapted strains of Torulopsis glabrata. The class given is functional. The gist of the method: as §4
For assay [19], the system named is Sporothrix schenckii. Briefly: In vitro minimum inhibitory concentration at which no signs of fungal growth were detected against laboratory adapted strains of Sporothrix schenck ii. The assay is classed as functional. The gist of the method:
as §5

Assay [20] relates to Arthrodermataceae. Briefly: In vitro minimum inhibitory concentration at which no signs of fungal growth were detected against clinically isolated strains of dermatophytes. The class given is functional. The gist of the method:
as §1

The test system of assay [21] is Candida albicans. Briefly: In vitro minimum inhibitory concentration at which no signs of fungal growth were detected against clinically isolated strains of Candida albicans. The assay is classed as functional. The method, boiled down: as §2
Assay [22] concerns Microsporum canis. Briefly: In vitro minimum inhibitory concentration which is the lowest concentration at which no signs of fungal growth were detected against Microsporum canis. The assay is classed as functional. The gist of the method:
as §1

The subject of assay [23] is Sporothrix schenckii. Briefly: In vitro minimum inhibitory concentration which is the lowest concentration at which no signs of fungal growth were detected against Sporothrix schenckii.
Assay [24] relates to Aspergillus fumigatus. Briefly: In vitro minimum inhibitory concentration which is the lowest concentration at which no signs of fungal growth were detected against Aspergillus fumigatus.
Assay [25] concerns Trichophyton benhamiae. Briefly: In vitro minimum inhibitory concentration which is the lowest concentration at which no signs of fungal growth were detected against Trichophyton mentagrophytes. The assay is classed as functional, Arthroderma benhamiae. The method, boiled down:
as §1

Assay [26] deals with Candida parapsilosis. Briefly: In vitro minimum inhibitory concentration which is the lowest concentration at which no signs of fungal growth were detected against Candida parapsilosis 39. The assay is classed as functional. As to conditions: Lodderomyces parapsilosis. The method, boiled down: as §2
For assay [27], the system named is Candida albicans. Briefly: In vitro minimum inhibitory concentration which is the lowest concentration at which no signs of fungal growth were detected against Candida albicans 124. The class given is functional. The gist of the method:
as §2

For the compound `CN(C/C=C/C#CC(C)(C)C)Cc1csc2ccc(Cl)cc12`, the MIC (as a rule, the smallest concentration in the dilution series that meets the test's criterion for growth inhibition) in assay [1] worked out at 0.4 µg/mL (≈ 1.21 µM); in assay [2] it was 0.006 µg/mL (≈ 0.0181 µM); in assay [3] it was 0.006 µg/mL (≈ 0.0181 µM); in [4], 3.13 µg/mL (≈ 9.43 µM); in assay [5] it was 0.4 µg/mL (≈ 1.21 µM); in assay [6], 12.5 µg/mL (≈ 37.7 µM).
For the compound `CN(C/C=C/C#CC(C)(C)C)Cc1cccc2c(Cl)csc12.Cl`, the MIC in [7] worked out at 0.05 µg/mL; in assay [2], 0.0015 µg/mL; in assay [8], 0.2 µg/mL; in [9] it was 0.02 µg/mL; in assay [10], 0.05 µg/mL; in [11], 0.02 µg/mL. The MIC in [3] is 0.003 µg/mL; in assay [4], 0.1 µg/mL; in assay [12], 0.003 µg/mL; in assay [13], 0.1 µg/mL; in assay [14] it was over 100 µg/mL; in [15] it was 0.4 µg/mL. For the same compound, the MIC in [5] came out at 0.1 µg/mL; in assay [6], 0.8 µg/mL; in assay [16] it was 3.13 µg/mL; in assay [17], 0.02 µg/mL.
On to `CN(C/C=C/C#CC(C)(C)C)Cc1cccc2ccccc12` [TERBINAFINE], for which the MIC in assay [18] is over 100 µg/mL; in assay [19], 0.4 µg/mL (≈ 1.37 µM); in assay [7], 1.56 µg/mL (≈ 5.35 µM); in assay [20] it was 0.01 µg/mL (≈ 0.0343 µM); in assay [21], 100 µg/mL (≈ 343 µM); in [22] it was 0.006 µg/mL (≈ 0.0206 µM). Besides, the minimum inhibitory concentration (MIC) in assay [23] is 0.8 µg/mL (≈ 2.75 µM); in assay [10], 0.8 µg/mL (≈ 2.75 µM); in assay [11], 0.8 µg/mL (≈ 2.75 µM); in [12], 0.006 µg/mL (≈ 0.0206 µM); in assay [24], 0.4 µg/mL (≈ 1.37 µM); in assay [25], 0.003 µg/mL (≈ 0.0103 µM). Moreover, the MIC came to 0.8 µg/mL (≈ 2.75 µM) in assay [26], 25 µg/mL (≈ 85.8 µM) in assay [27], 50 µg/mL (≈ 172 µM) in assay [15] and 0.02 µg/mL (≈ 0.0686 µM) in assay [17].
